Results of several laboratories.
Each line is one published result; the experiments were not run side by side.
CHEK1: Serine/threonine-protein kinase Chk1 (CHEK1, Homo sapiens, UniProt O14757)
PPARG: Peroxisome proliferator-activated receptor gamma (PPARG, Homo sapiens, UniProt P37231)

SMILES | target | test | setting | quantity | value
CSCC[C@H](NC(=O)[C@H](CCC(=O)O)NC(=O)[C@@H]1CCCN1C(=O)[C@@H](NC(=O)[C@@H]1CCCN1)[C@@H](C)O)C(=O)N[C@@H](CCCNC(=N)N)C(=O)N[C@@H](CCC(=O)O)C(=O)N[C@@H](CCCCN)C(=O)N[C@@H](CC(C)C)C(=O)N[C@H]1CSSC[C@@H]2NC(=O)[C@@H](NC(=O)[C@H](Cc3ccc(O)cc3)NC(=O)[C@H](CCCNC(=N)N)NC(=O)[C@H](C)NC(=O)[C@@H]3CCCN3C(=O)[C@H](CC(N)=O)NC(=O)[C@@H](NC(=O)[C@H](C)NC(=O)[C@H](C)NC(=O)[C@H](C)N)[C@@H](C)O)CSSC[C@H](NC(=O)CNC(=O)[C@H](CO)NC(=O)[C@H](CC(C)C)NC2=O)C(=O)N[C@@H]([C@@H](C)O)C(=O)N[C@@H](CCC(N)=O)C(=O)N[C@@H](CCC(N)=O)C(=O)N[C@@H](CC(=O)O)C(=O)N[C@@H](CC(C)C)C(=O)N[C@@H](CC(C)C)C(=O)N[C@@H]([C@@H](C)O)C(=O)N[C@@H](CC(C)C)C(=O)N[C@H](C(=O)N2CCC[C@H]2C(=O)N[C@@H](Cc2ccc(O)cc2)C(=O)O)CSSC[C@@H](C(=O)NCC(=O)NCC(=O)N2CCC[C@H]2C(=O)N[C@@H](CCCNC(=N)N)C(=O)N[C@@H](Cc2c[nH]c3ccccc23)C(=O)N[C@@H](CO)C(=O)N[C@H](C(=O)N[C@@H](CCC(=O)O)C(=O)N[C@@H](C)C(=O)O)[C@@H](C)O)NC(=O)[C@H](C(C)C)NC(=O)[C@H](CCCNC(=N)N)NC(=O)[C@H](C(C)C)NC(=O)[C@H](CC(C)C)NC(=O)[C@H](C)NC(=O)[C@H](CCCNC(=N)N)NC(=O)[C@H](C(C)C)NC(=O)[C@H](Cc2ccccc2)NC(=O)[C@H](Cc2c[nH]cn2)NC(=O)[C@H](Cc2c[nH]cn2)NC(=O)CNC1=O | Relaxin receptor 2 (RXFP2, Homo sapiens, UniProt Q8WXD0) | cAMP, agonist | – | EC50 | 1.66e-05 µM
CC(=O)c1cc([N+](=O)[O-])c(Sc2cccc(Cl)c2Cl)s1 | Caspase-3 (CASP3, Homo sapiens, UniProt P42574) | enzyme activity, inhibitor | – | EC50 | > 50 µM
Cc1noc(C)c1-c1ccc(-c2nc3cnccn3c2NC(C)(C)C)cc1 | Bromodomain and PHD finger-containing protein 3 (BRPF3, Homo sapiens, UniProt Q9ULD4) | cell-free assay, competition with immobilised ligand | – | Kd | 40 µM
COC(=O)Cc1ccc2c(c1)NC(=O)c1cc(C)c(-c3ccc([N+](=O)[O-])c(OC)c3)cc1N2 | CHEK1 | enzyme activity, inhibitor | – | IC50 | 49.4 nM
COc1cc(Nc2ncc3c(n2)-c2ccc(Cl)cc2C(c2c(F)cccc2OC)=NC3)ccc1C(=O)NCCOCCOCCNC(=O)COc1cccc2c1C(=O)N(C1CCC(=O)NC1=O)C2=O (stereo not shown) | Ferrochelatase, mitochondrial (FECH, Homo sapiens, UniProt P22830) | binding | lysate | Kd | 6.43 µM
COc1cc(-c2ccc3c(c2)Nc2ccc(NC(N)=O)cc2NC3=O)ccc1[N+](=O)[O-] | CHEK1 | enzyme activity, inhibitor | – | IC50 | 6.41 nM
CC[C@H](C)[C@H](NC(=O)[C@H](Cc1ccccc1)NC(=O)[C@H](CCC(=O)O)NC(=O)[C@H](CCCCN)NC(=O)[C@H](C)NC(=O)[C@H](C)NC(=O)[C@H](CCC(N)=O)NC(=O)CNC(=O)[C@H](CCC(=O)O)NC(=O)[C@H](CC(C)C)NC(=O)[C@H](Cc1ccc(O)cc1)NC(=O)[C@H](CO)NC(=O)[C@H](CO)NC(=O)[C@@H](NC(=O)[C@H](CC(=O)O)NC(=O)[C@H](CO)NC(=O)[C@@H](NC(=O)[C@H](Cc1ccccc1)NC(=O)[C@@H](NC(=O)CNC(=O)[C@H](CCC(=O)O)NC(=O)[C@H](C)NC(=O)[C@H](Cc1c[nH]cn1)NC[C@H](C)N)[C@@H](C)O)[C@@H](C)O)C(C)C)C(=O)N[C@@H](C)C(=O)N[C@@H](Cc1c[nH]c2ccccc12)C(=O)N[C@@H](CC(C)C)C(=O)N[C@H](C(=O)N[C@@H](CCCCN)C(=O)NCC(=O)N[C@@H](CCCNC(=N)N)C(N)=O)C(C)C | Glucagon-like peptide 1 receptor (GLP1R, Homo sapiens, UniProt P43220) | reporter gene, agonist, luciferase | – | EC50 | 2.51e-06 µM
CC(C)(Oc1ccc(CCNC(=O)c2ccc(Cl)cc2)cc1)C(=O)O | PPARG | binding, ITC | – | Kd | 30.3 µM
CCCCOc1nc(N)c2[nH]c(=O)n(CCN)c2n1 | Toll-like receptor 8 (TLR8, Homo sapiens, UniProt Q9NR97) | reporter gene, agonist | – | EC50 | 209 µM
O=C(CCCCCCC(=O)Nc1ccc([C@H]2O[C@@H](CSc3nc(-c4ccccc4)c(-c4ccccc4)o3)C[C@@H](c3ccc(CO)cc3)O2)cc1)NO | Histone deacetylase 5 (HDAC5, Homo sapiens, UniProt Q9UQL6) | cell-free assay | – | Kd | > 30.2 µM
CCCCCCCCCCCCCCCCC#CC(=O)O | DNA topoisomerase 1 (TOP1, Homo sapiens, UniProt P11387) | enzyme activity, inhibitor | – | EC50 | 20.5 µM
CC[C@@H](Oc1cccc(CN(CCCOc2ccc(OC)cc2)c2nc3ccccc3o2)c1)C(=O)O | PPARG | binding, ITC | – | Kd | 9.03 µM
O=C(O)c1ccc(-c2[nH]nc3c2Cc2cc(CNC4CCC(O)CC4)ccc2-3)o1 (stereo not shown) | CHEK1 | enzyme activity, inhibitor | – | IC50 | 1560 nM
COc1ccc(-c2nsc(NC(=O)[C@@H]3C[C@H]3C)c2C)cc1 | Metabotropic glutamate receptor 5 (GRM5, Homo sapiens, UniProt P41594) | calcium signal, agonist | – | EC50 | > 25 µM
COC(=O)Cc1ccc2c(c1)NC(=O)c1ccc(-c3cc(OC)ncc3C)cc1N2 | CHEK1 | enzyme activity, inhibitor | – | IC50 | 7.79 nM
c1ccc2c(Oc3nc(Nc4ccc(N5CCOCC5)cc4)c4ncn(C5CCCCC5)c4n3)cccc2c1 | Protein smoothened (SMO, Homo sapiens, UniProt Q99835) | GTPγS binding, agonist, radiometric | cell membranes | EC50 | 0.229 µM
